The sample as a whole holds a higher share of hits than the screen did.
DTT redox prof – compounds producing H2O2 with reducing agent – biochemical, NIH compound library profiling, artefact control for MLSCN library redox annotation, primary screen | DTT-dependent redox cycling H2O2, phenol red/HRP absorbance; 100% = 100 µM peroxide control, 0% = buffer | activation, % at 10 µM | AID 878 | 200,000 tested, 0.03% active;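 active = activation of at least 50% relative to the plate's high and low controls in the primary single-dose screen; inactive = activation below 50%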;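 note: compound incubated with DTT at 0.8 mM final as the reducing agent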
Lipid droplet – hepatic lipid droplet formation modulation; 240,000 tested, 0.4% active; AML12 mouse hepatocytes, oleate lipid droplets, BODIPY imaging; AID 1656; inhibition, % at 6.5 µM;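 active = lipid droplet intensity inhibited by at least 50%, with more than 500 cells counted; inconclusive = wells with under 300 cells, treated as cytotoxic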
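System: AML12 hepatocytes (mouse). Probe or stimulus: oleic acid at 100 µM to induce lipid droplet formation. Times: overnight treatment with compound plus oleate. Detection: Image-based BODIPY and DAPI two-channel analysis. Evaluation: percent inhibition of filter-corrected integrated lipid droplet intensity per well.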
Lmaj promast – Leishmania major promastigote growth inhibition. 200,000 tested, 9% active. Leishmania major promastigotes, resazurin fluorescence viability. AID 1063. inhibition, % at 10 µM; in the data active = inhibition above about 50%;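 note: promastigotes grown with compound for 44 hours at 28 °C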
MPTP inh – permeability transition pore inhibition; isolated mouse mitochondria, Ca2+ swelling absorbance, 30 min; inhibition, % at 10 µM; 360,000 tested, 1.4% active; AID 602449;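 active = inhibition of 50% or more, scaled per plate between neutral and stimulator controls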;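 note: 0% = DMSO wells given calcium and 100% = 1 mM EGTA wells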
T cruzi repl – T. cruzi replication inhibition. inhibition, % (no concentration beside the values). T. cruzi beta-gal in NIH3T3, luminescence, 90 h. 300,000 tested, 1.4% active;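 active = mean inhibition across valid replicates above about 55%, limit read from the data; inconclusive = mean below that limit but half or more replicates reach it; inactive = mean below it, under half of replicates reach it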;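 note: signal also drops with host cell toxicity which is not excluded here; 0% = plate median of DMSO wells and 100% = zero luminescence signal; higher percent means less beta-gal luminescence so fewer parasites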
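System: mouse NIH/3T3 fibroblasts infected with β-gal-expressing T. cruzi Tulahuen C4 / Input: NIH/3T3 cells, 5,000 per well / Buffer or medium: Low-serum DMEM with 2% FBS / Probe or stimulus: 5000 reporter trypomastigotes per well / Schedule: ≥90 h infection period, 3 h prior cell attachment / Measured by: GalScreen luminescence, 60 min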
* = called active by the depositor.

What do the screens show for `Cc1cccc(CCNC(=O)C2CC(O)CN2C(=O)Nc2ccccc2)c1` (stereo not drawn)?
MPTP inh: -1

How did Cc1ccc(-c2cc3c(n2-c2ccc(C(=O)O)cc2)CCCC3=O)cc1 do in these assays?
DTT redox prof: 0; Lipid droplet: 14; Lmaj promast: -6; MPTP inh: -1; T cruzi repl: -21

How did COc1ccccc1C(=O)N1CCC(N2CCN(c3ccccc3)CC2)CC1 do in these assays?
Lipid droplet: -4; MPTP inh: 1; T cruzi repl: -17

What do the screens show for `COc1cccc(OCC(=O)NNC(=O)C(=O)Nc2cccc(C)c2)c1`?
Lipid droplet: 15; MPTP inh: 1; T cruzi repl: -5

How did COc1nc(NCc2ccco2)nc(NC2CCCCC2)n1 do in these assays?
DTT redox prof: 1; Lipid droplet: -9; Lmaj promast: 19; MPTP inh: 0; T cruzi repl: 10

How did Cc1cccc(NC(=S)NN(Cc2ccccc2)c2ccccc2)c1C do in these assays?
DTT redox prof: 1; Lipid droplet: 12; Lmaj promast: 56*; MPTP inh: 0; T cruzi repl: 2

Results for CCOC(=O)N1CCN(S(=O)(=O)c2ccc(C(=O)N(CCCN(C)C)c3nc4cc(OC)ccc4s3)cc2)CC1 ?
MPTP inh: -3; T cruzi repl: 68*

How did CCOC(=O)N1CCC(N2CCN(C3CCCC3)C(CCO)C2)CC1 (stereo not drawn) do in these assays?
DTT redox prof: -1; Lipid droplet: -2; Lmaj promast: -3; MPTP inh: 4; T cruzi repl: -13

How did CCOC(=O)c1c(C)nc2sc(C(N)=O)c(N)c2c1-c1ccc(OC)cc1 do in these assays?
DTT redox prof: -2; Lipid droplet: -15; Lmaj promast: 94*; MPTP inh: -2; T cruzi repl: 21

Results for CCc1nc2ccc(C(=O)N3CCN(C(=O)c4ccco4)CC3)cn2c1N(C)Cc1nccn1C ?
MPTP inh: 1

Results for CC(C)(C)[C@@H]1C=C(C(=O)NCc2ccccc2)O[C@H](OCc2ccc(CO)cc2)C1 ?
DTT redox prof: 0; Lipid droplet: -14; Lmaj promast: 97*; MPTP inh: 2; T cruzi repl: 18

Results for COCCN(C(=S)Nc1cc(C)cc(C)c1)C(C)c1cccnc1 (stereo not drawn) ?
DTT redox prof: 0; Lipid droplet: -16; Lmaj promast: 95*; MPTP inh: -1; T cruzi repl: -3

How did COc1ccc(S(=O)(=O)N2CCCCC2)cc1NC(=O)[C@@H]1CCCN1C(=O)c1cccs1 do in these assays?
MPTP inh: 0

Results for O=C(CC(=O)c1cc(Cl)ccc1O)c1ccccc1 ?
DTT redox prof: 2; Lipid droplet: -14; Lmaj promast: 99*; MPTP inh: 22; T cruzi repl: 4

Results for O=C(Nc1ccc(N2CCCC2)cc1)c1ccc(Br)o1 ?
DTT redox prof: 2; Lipid droplet: -1; Lmaj promast: 15; MPTP inh: 2; T cruzi repl: 2

What do the screens show for `COc1cc(NC(c2ccccc2)c2ccccc2)cc(OC)c1OC`?
DTT redox prof: -1; Lipid droplet: 14; Lmaj promast: 96*; MPTP inh: -4; T cruzi repl: 9

How did CCO[C@H]1OC(C(=O)N2CCN(Cc3ccc4c(c3)OCO4)CC2)=C[C@@H](c2csc3ccccc23)[C@@H]1CCCO do in these assays?
DTT redox prof: -1; Lipid droplet: -2; Lmaj promast: 74*; MPTP inh: 0; T cruzi repl: 17

What do the screens show for `CN1CCN(/C=N/c2sc3c(c2C#N)CCCCC3)CC1`?
DTT redox prof: 1; Lmaj promast: 40; MPTP inh: -5; T cruzi repl: 58*

Results for O=C(COc1c(CO)cc(Br)cc1CO)NC1CCCc2ccccc21 (stereo not drawn) ?
DTT redox prof: 0; Lipid droplet: 1; Lmaj promast: -4; MPTP inh: -5; T cruzi repl: 5

Results for CC(C)c1ccc(-c2c(C#N)c(N)nc(SCC(=O)N3CCCCCC3)c2C#N)cc1 ?
DTT redox prof: 0; Lipid droplet: -9; Lmaj promast: 51*; T cruzi repl: 21

How did COC(=O)c1ccc([N+](=O)[O-])cc1N1C(=O)C2C3CCC(C3)C2C1=O (stereo not drawn) do in these assays?
DTT redox prof: 0; Lipid droplet: -13; Lmaj promast: -1; MPTP inh: -1; T cruzi repl: -1

What do the screens show for `Nc1nc2ccccc2n1/N=C/c1cccnc1`?
DTT redox prof: 1; Lmaj promast: 21; MPTP inh: -1; T cruzi repl: 8

How did Oc1ccc(CN2CCN(c3ccccc3)CC2)c2cccnc12 do in these assays?
DTT redox prof: -1; Lipid droplet: -2; Lmaj promast: 100*; MPTP inh: 0; T cruzi repl: 64*

How did CCOC(=O)C1(CCOC)CCN(Cc2nc(-c3cccs3)oc2C)CC1 do in these assays?
DTT redox prof: -1; Lipid droplet: -4; Lmaj promast: 2; MPTP inh: 0; T cruzi repl: 3

How did Cc1ccc(NC(=O)[C@@H]2CCCN2S(=O)(=O)c2ccccc2C(F)(F)F)cc1S(=O)(=O)N1CCOCC1 do in these assays?
DTT redox prof: 0; Lipid droplet: -13; Lmaj promast: 98*; MPTP inh: 1; T cruzi repl: -4

How did c1cnc2ccc(C(c3nnnn3C3CCCC3)N3CCN4CCCC4C3)cc2c1 (stereo not drawn) do in these assays?
DTT redox prof: 0; Lmaj promast: 52*; MPTP inh: 0; T cruzi repl: -1

How did Cc1ccc(C)c(OCCn2cc(/C=C(\C#N)C(=O)NCc3ccco3)c3ccccc32)c1 do in these assays?
DTT redox prof: 0; Lipid droplet: -33; Lmaj promast: 65*; MPTP inh: 2; T cruzi repl: -21

How did O=C(Nc1cccn(Cc2ccc(F)cc2)c1=O)NC1CCCCC1 do in these assays?
DTT redox prof: 1; Lmaj promast: 83*; MPTP inh: 0; T cruzi repl: 7

How did CC(=O)c1cccc(CN2CCC(CO)(CCCc3ccccc3)CC2)c1 do in these assays?
DTT redox prof: -1; Lipid droplet: -7; Lmaj promast: 79*; MPTP inh: 1; T cruzi repl: 19

Results for COC(=O)Nc1ccc2c(c1)N(C(=O)CCCl)c1ccccc1S2 ?
MPTP inh: 0; T cruzi repl: 44

What do the screens show for `Cn1cnnc1Sc1ccc(C(=O)NCCC23CC4CC(CC(C4)C2)C3)cc1[N+](=O)[O-]`?
DTT redox prof: 0; Lipid droplet: 17; Lmaj promast: 51*; MPTP inh: 2; T cruzi repl: 32

What do the screens show for `S=C(c1ccc(-c2cc(Cl)ccc2Cl)o1)N1CCCCC1`?
DTT redox prof: 0; Lipid droplet: -4; Lmaj promast: 54*; MPTP inh: 5; T cruzi repl: 0

What do the screens show for `O=C(COc1ccccc1)Nc1ccccc1Cl`?
DTT redox prof: 0; Lipid droplet: -2; Lmaj promast: -3; MPTP inh: -1; T cruzi repl: 6

Screening results as filed in PubChem BioAssay.
